Experimental findings from ChEMBL document CHEMBL4513216, “Probing the Open Global Health Chemical Diversity Library for Multistage-Active Starting Points for Next-Generation Antimalarials” (ACS Infect Dis, 2020) are described below.

This data set is described as follows: Toxicity liver stage against HepG2, at 10uM. Type of data set: cell-based. Set-up: test concentration 10 uM, cell line HepG2-A16-CD81EGFP. The following applies: human, HepG2-A16-CD81EGFP cells; read-out: INHIBITION
The method, boiled down:
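Uninfected HepG2-A16-CD81EGFP cells, 3 × 10^3 per well, 1536-well, plated on prespotted compound at 10 μM final, parasite-free screening media added to match infected plates; puromycin 10 μM positive, DMSO 0.5% negative; run in parallel with 48 h PbLuc assay at 37 °C, 5% CO2; viability by CellTiter-Glo luminescence, normalized to controls.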
Take `COc1ccc(F)cc1S(=O)(=O)N1CCC(OC)CC1`: the cytotoxicity at 10 µM is -3.97%. In the case of `CS(=O)(=O)C1CCN(S(=O)(=O)c2ccc(F)c(F)c2)CC1`, the cytotoxicity at 10 µM was -10.4%.

Turning to `CNCc1ccc(Oc2cncc(C)n2)cc1`, the cytotoxicity at 10 µM turned out to be 7.1%. For `COC(=O)c1cc2c(OC)c(C)c(OC)cc2[nH]1`, the cytotoxicity at 10 µM was -12.8%. With `CN(C)CC(=O)N1CCOCC2(C1)CN(c1ccccc1)C(=O)CO2` (stereo not given), the cytotoxicity at 10 µM worked out at 0.00964%. As to `O=C(c1cscn1)N1C[C@@H]2[C@@H](C1)OCC(=O)N2CC1CCCC1`, the cytotoxicity at 10 µM is -10.2%. For the compound `CCNC(=O)c1ncn2c1CN(C)S(=O)(=O)c1ccccc1-2`, the cytotoxicity at 10 µM is -10.1%. Then `COC[C@H]1CCC[C@]12CN(C(=O)NCc1ccccc1)CCO2`, with -11.6%; and `CCN(CC)CCCNC(=O)C(C)n1cc(Br)cn1` (stereo not given), with -3.33%; and `COCc1nc(N(C)C)ncc1C(=O)NC(C)C`, with 12.8%. For `CC(C(=O)N1CCc2ccccc2C1)n1cc(Br)cn1` (stereo not given), the cytotoxicity at 10 µM is -8.77%. `O=C(c1ccccc1F)N1CCCC1Cn1c(=O)oc2ccccc21` (stereo not given): the cytotoxicity at 10 µM stood at 4.49%. Under `O=C1N[C@H]2OCCC[C@H]2[C@H](c2ccc(C(=O)O)cc2)N1` stands -2.51%; under `CCC(=O)N1CCCCC1c1nc(O)c2c(n1)CN(C(C)=O)CC2` (stereo not given), 0.525%. For `CN(C)C(=O)CCc1cncc(C2CCCN2Cc2ccccn2)n1` (stereo not given), the cytotoxicity at 10 µM was -3.94%. With `Cc1cc(C2CCCN2C(=O)c2csc(-c3cnn(C)c3)n2)on1` (stereo not given), the cytotoxicity at 10 µM came out at 15.6%. Regarding `OCCN(CCO)Cc1ccc(Br)c2cccnc12`, the cytotoxicity at 10 µM is 0.14%.

As for `CC(C)(C)NC(=O)CNc1ncccn1`, the cytotoxicity at 10 µM was -5.09%. With `CNC(=O)Cc1noc(-c2cc3c(s2)CCC(C)(C)C3)n1`, the cytotoxicity at 10 µM turned out to be 3.57%. Under `N#CCCN(CC1CCOC1)S(=O)(=O)c1c(F)cccc1Cl` (stereo not given) stands -2.58%; under `Cc1ccc(S(=O)(=O)N2CCOCC2C#N)cc1Br` (stereo not given), 6.08%; under `CNC(=O)C1CCCN1C(=O)NCCCc1cccc(F)c1` (stereo not given), 2.75%. For `CC(C)(C)c1nccc(N2CCCCC2CCNS(C)(=O)=O)n1` (stereo not given), the cytotoxicity at 10 µM turned out to be 8.83%. `CC(CNC(=O)c1nnn(-c2ccccc2)c1C(F)(F)F)N(C)C` (stereo not given): the cytotoxicity at 10 µM was found to be 2.19%. Then `CCNc1cc2c(nn1)CCN(C(=O)C1Cc3ccccc3S1)C2` (stereo not given), with -1.4%; and `O=C(Cn1cccc2oc(=O)nc1-2)NCC1Cc2ccccc2O1` (stereo not given), with -7.79%; and `CC(C)c1nc(C2CCCN(C(=O)CN(C)S(C)(=O)=O)C2)no1` (stereo not given), with -0.304%. With `CN(CC(=O)N1CCN(c2cnccn2)CC1)c1ccc(Cl)cn1`, the cytotoxicity at 10 µM was -0.487%.

Consider `CC(C)c1ncncc1C(=O)NCCN1CCOCC1`, for which the cytotoxicity at 10 µM is -0.103%. In the case of `Cc1cc(C(=O)NC2CCN(CC(N)=O)CC2)nn1C(C)(C)C`, the cytotoxicity at 10 µM is -5.22%. With `COCc1ccccc1CNC(=O)CNc1ccccc1C(C)=O`, the cytotoxicity at 10 µM is 3.49%. On to `O=S(=O)(c1cccnc1)N1CCC(OCCCc2ccccc2)C1` (stereo not given), for which the cytotoxicity at 10 µM was 9.31%. Then `CSCC(=O)NC1CCN(C(C)c2ccccc2)CC1` (stereo not given), with 3.63%; and `CCC(CNS(C)(=O)=O)Oc1ccccc1C` (stereo not given), with 17.3%; and `CCN(C(=O)CN1CCC(c2ccccc2)C1)C1CC1` (stereo not given), with 9.4%. Take `O=C(c1ccc(Sc2ccccn2)cc1)N1CCCSCC1`: the cytotoxicity at 10 µM stood at 11.5%. `CC(CO)(NCc1noc(Cc2ccccc2)n1)C1CCCCC1` (stereo not given): the cytotoxicity at 10 µM was -17.2%. As to `CC(C)N(Cc1ccccn1)C(=O)CCOc1cccc(F)c1`, the cytotoxicity at 10 µM was found to be 4.58%. For `Cc1cccc(CN(Cc2ccccn2)S(=O)(=O)N(C)C)c1`, the cytotoxicity at 10 µM was -1.74%. Then `CCOC(=O)NC1CCCN(Cc2ccc(-n3cncn3)c(C)c2)C1` (stereo not given), with 2.12%. With `O=C(NCc1cccnc1N1CCCCC1)c1ccc2c(c1)OCO2`, the cytotoxicity at 10 µM is -3.76%. With `Cc1nnc(SCCC(=O)N(C)Cc2c(F)cccc2Cl)[nH]1`, the cytotoxicity at 10 µM amounted to 1.69%. Consider `Cc1cc(NS(=O)(=O)c2cnc3onc(C)c3c2)no1`, for which the cytotoxicity at 10 µM worked out at 4.43%. Take `O=C(c1cnc2[nH]c(=O)[nH]c(=O)c2c1)N1CCCC1C1CCCCC1` (stereo not given): the cytotoxicity at 10 µM was -5.94%. In the case of `CC(C)(CNC(=O)OC(C)(C)C)NC(=O)C1CC(=O)N(C2CC2)C1` (stereo not given), the cytotoxicity at 10 µM came to 14.3%. In the case of `COCCn1cc(C(=O)N2CCCC2c2cccc(F)c2)ccc1=O` (stereo not given), the cytotoxicity at 10 µM was -3.48%. As to `Cc1cnc(NC(=O)N2CCCC2)s1`, the cytotoxicity at 10 µM is -13.6%. `Cn1nc2c(cc1=O)CN(CC(=O)Nc1ccc(Cl)cn1)CC2`: the cytotoxicity at 10 µM was 0.874%. Regarding `CCCS(=O)(=O)NCc1cccnc1OCC`, the cytotoxicity at 10 µM was -7.87%. On to `O=C(CN(Cc1ccccc1)CC1CCOCC1)Nc1nccs1`, for which the cytotoxicity at 10 µM was -13.5%. With `CCOc1ncccc1NC(=O)c1cc(C)c(C)s1`, the cytotoxicity at 10 µM is -2.96%.

For the compound `O=C(NC1CC1)N1C[C@@H]2CCN(C(=O)c3cscn3)[C@@H]2C1`, the cytotoxicity at 10 µM is -0.025%. With `Cc1nnc([C@@]23CCO[C@@H]2CCN(Cc2cccc4ccccc24)C3)o1`, the cytotoxicity at 10 µM was -103%.

Take `O=C(c1ncccn1)N1C[C@@H]2CN(Cc3cccnc3)CCO[C@@H]2C1`: the cytotoxicity at 10 µM was 7.67%. On to `CC(=O)Nc1nc(C)c(S(=O)(=O)NCCc2ccccn2)s1`, for which the cytotoxicity at 10 µM was -5%. As for `COc1ccc2c(c1)CC(C(=O)N(C)CCCc1cnn(C)c1)CO2` (stereo not given), the cytotoxicity at 10 µM is -7.55%.

`Cc1ccc2c(c1)SCC(=O)N2CC(=O)N1CCCC1c1cc(C)on1` (stereo not given): the cytotoxicity at 10 µM was 1.28%. Consider `CSCC(=O)N1C[C@H](c2ccc(C)o2)[C@@H](N)C1`, for which the cytotoxicity at 10 µM came out at 6.6%. `CCOc1ccc2[nH]c(=O)c(CN3CCC(N4CCCC4)CC3)cc2c1`: the cytotoxicity at 10 µM is -7.83%. Then `CCC1CN(Cc2nnc(C3CC3)o2)CCC(=O)N1Cc1ccccc1` (stereo not given), with 0.0723%. For `CC1(Cc2ccc3c(c2)OCO3)CCCN(S(=O)(=O)N2CCCC2)C1` (stereo not given), the cytotoxicity at 10 µM was -0.788%. Under `O=C(CCN1CCOC(C(F)(F)F)C1)NCc1ccc(Cl)cc1` (stereo not given) stands -9.93%; under `O=C(O)C1CN(Cc2cccc(-c3ccccn3)c2)CCO1` (stereo not given), -10.5%; under `COc1nc2ccccc2cc1C1CC(=O)Nc2n[nH]c(C3CCC3)c21` (stereo not given), -13.5%.

Turning to `CCc1nccn1CCCNC(=O)c1cnn(-c2ccccc2OC)c1`, the cytotoxicity at 10 µM is -17.1%. For the compound `O=C(NCc1cc2n(n1)CCCNC2)C1(c2ccccc2)CCCCC1`, the cytotoxicity at 10 µM is -10.6%. For `FC(F)(F)c1ccnc(N2CCCN(Cc3ccccn3)CC2)n1`, the cytotoxicity at 10 µM was -3.5%. Consider `CCC(=O)N1CCCC(C(=O)N2CCN(c3cnn(C)c(=O)c3)CC2)C1` (stereo not given), for which the cytotoxicity at 10 µM came out at 3.98%. Turning to `O=C(c1cccc(Cl)c1F)N1CCOC2(CNCCOC2)C1` (stereo not given), the cytotoxicity at 10 µM was -2.06%.

Turning to `CC(=O)Nc1ccc(C(=O)Nc2cnc3n2CCCC3)cc1C`, the cytotoxicity at 10 µM worked out at 0.271%. On to `Cc1ccc(OCC(C)NS(C)(=O)=O)cc1` (stereo not given), for which the cytotoxicity at 10 µM came out at 14.8%. For the compound `Cc1cncc(C(=O)N2CCC(Cn3cc(-c4ccsc4)nn3)CC2)c1`, the cytotoxicity at 10 µM was -6.69%. Consider `CCCc1nc(C)cc(N2CCC3(CCC(=O)N(CC4CC4)C3)CC2)n1`, for which the cytotoxicity at 10 µM came out at 14.9%.

Turning to `O=C(NCCn1ccnc1)N1CCCC1c1ccc2c(c1)OCCO2` (stereo not given), the cytotoxicity at 10 µM is -8.16%. On to `c1cc(COc2ccc(CNC3CCc4ncnn4C3)cc2)ccn1` (stereo not given), for which the cytotoxicity at 10 µM is -0.279%. In the case of `CCn1ccnc1CN1CCN(CCC(=O)NC2CCCCC2)CC1`, the cytotoxicity at 10 µM was -12.3%. For `CNS(=O)(=O)c1ccc(C(=O)N2CCCC2c2ccccc2)o1` (stereo not given), the cytotoxicity at 10 µM is -7.67%. As to `CS(=O)(=O)c1ccc(CNC(=O)N2CCC(c3ccccc3)CC2)cc1`, the cytotoxicity at 10 µM was -0.884%.

Regarding `Cc1cnn(CC(C)NCc2ccc(-n3cccn3)cc2)c1` (stereo not given), the cytotoxicity at 10 µM was found to be 1.44%. As for `Cc1ccc(C(=O)NC2CCN(C(=O)Nc3ccccn3)CC2)o1`, the cytotoxicity at 10 µM came out at 4.86%.

On to `CCc1ccc(C(=O)N2CCCC(c3noc(CC)n3)C2)o1` (stereo not given), for which the cytotoxicity at 10 µM was -3.97%. For the compound `Cc1c(C(=O)N2CCOCC2)n(C)c2ccc(Cl)cc12`, the cytotoxicity at 10 µM was -0.244%. Turning to `Cc1ccc2c(n1)N(CCn1cccn1)CCN(C(=O)CC1CC1)C2`, the cytotoxicity at 10 µM is -5.58%.

Turning to `Cc1noc(C)c1CN1C[C@H](OCC2CC2)[C@H]2OCCC[C@H]21`, the cytotoxicity at 10 µM is -14.9%. Regarding `COCCNC(=O)[C@H]1C[C@@H]2CCN(Cc3ccncc3)C[C@H]2O1`, the cytotoxicity at 10 µM is 2.6%. Regarding `Cc1cccc(S(=O)(=O)N2CC[C@H]3CO[C@H](CN(C)C)[C@H]3C2)c1`, the cytotoxicity at 10 µM was -92.1%.

For the compound `CN(C)C(=O)CO[C@@H]1CN(Cc2ccccc2F)[C@@H]2CCCO[C@@H]21`, the cytotoxicity at 10 µM was -3.81%. Then `O=C([C@@H]1C[C@H]2[C@H](CCN2Cc2nccs2)O1)N1CCOCC1`, with -8.66%; and `COCCN1C[C@@H]2CN(Cc3cccc(F)c3)CCC[C@]2(C(=O)O)C1`, with 0.928%; and `CN1CCC(c2nnc3ccc(C(=O)NC4CCCC4)cn23)C1` (stereo not given), with -1.37%.

Turning to `COCC1CC2(CCN(Cc3ccoc3)CC2)CN1C(C)C` (stereo not given), the cytotoxicity at 10 µM came to 0.803%. As for `O=C(NC1CCCC1)[C@H]1C[C@H]2OCC[C@H]2N(Cc2ccoc2)C1`, the cytotoxicity at 10 µM is -77.3%.

Consider `O=C(c1ccc(F)cc1)N1CCN2C[C@H](OCc3ccccn3)C[C@H]2C1`, for which the cytotoxicity at 10 µM was 2.8%. Consider `c1csc(CN2CCCn3cnc(COCC4CC4)c3C2)c1`, for which the cytotoxicity at 10 µM was -74.6%. `Cc1ccc(C(=O)N2[C@@H]3CC[C@H]2CC(=O)N(C)C3)c(=O)[nH]1`: the cytotoxicity at 10 µM stood at 4.23%.
